A selection: hits, their analogues and other compounds. The true share with any hit is near 3.7%.
KCNQ1 block: inhibitors of human KCNQ1 potassium channel; B-score at 10 µM; CHO-K1 KCNQ1, FluxOR thallium flux fluorescence; hits give high values; P51787; 310,000 tested, 1.3% active;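 active means compounds whose thallium flux B-score, printed positive for inhibition, exceeds three library SD while starting fluorescence stays within three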;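 further: channel opened by potassium depolarization with thallium stimulus after 20 min compound exposure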
KCNQ1 pot: potentiators or activators of human KCNQ1 potassium channel; P51787; CHO-K1 KCNQ1, thallium flux FluxOR fluorescence; hits give high values; B-score at 10 µM; 310,000 tested, 0.35% active; AID 2648;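 active means fluorescence ratio B-score, a plate-corrected score, at least three library SD, with initial intensity B-score within 5 SD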
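assay system = CHO-K1 cells stably expressing KCNQ1 | medium = assay buffer, equal DMSO in all wells | timing = 37 °C overnight plating, 90-min dark dye load, 20-min compound pretreatment | measured by = kinetic FluxOR thallium fluorescence, 10-s 1-Hz baseline, 110-s post-stimulus read | measure = fluorescence change relative to baseline, converted to B score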
KCNK9 block: blocks the human KCNK9 two-pore domain potassium channel. Q9NPC2. B-score at 10 µM. HEK293 KCNK9, FluxOR thallium flux fluorescence; hits give low values. 310,000 tested, 1.2% active;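 active means ratio B-score over 3 SD below the library mean, with starting fluorescence within 5 SD of its mean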;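 further: negative B-score means less thallium flux so channel inhibition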
hERG protect: shields human hERG channel from block by proarrhythmic agents; CHO-hERG, FluxOR thallium flux, dofetilide IC70 present; 310,000 tested, 0.51% active; AID 1511; activation (rescue from dofetilide block), less the hit threshold, % at 10 µM; Q12809;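 active means activation above the mean of controls blocked by dofetilide plus 5 SD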;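 further: thallium influx through hERG after potassium depolarization seen as dye fluorescence rise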
Kir21 block: inhibitors of mouse Kir2.1 inward-rectifier potassium channel; 310,000 tested, 0.85% active; HEK293-Kir2.1, FluxOR thallium flux fluorescence; hits give low values; AID 1672; B-score at 10 µM;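 active means fluorescence ratio B-score at or below minus 3 SD of library scores, with starting-brightness B-score within 2 SD, cut at about -4.2 in these data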;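 further: channel flux triggered by added potassium and thallium sulfate stimulus; B-score of peak minus minimum fluorescence over baseline after thallium stimulus; more negative B-score means stronger Kir2.1 block with less thallium influx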
Target sequence (P35561 whole entry, looked up): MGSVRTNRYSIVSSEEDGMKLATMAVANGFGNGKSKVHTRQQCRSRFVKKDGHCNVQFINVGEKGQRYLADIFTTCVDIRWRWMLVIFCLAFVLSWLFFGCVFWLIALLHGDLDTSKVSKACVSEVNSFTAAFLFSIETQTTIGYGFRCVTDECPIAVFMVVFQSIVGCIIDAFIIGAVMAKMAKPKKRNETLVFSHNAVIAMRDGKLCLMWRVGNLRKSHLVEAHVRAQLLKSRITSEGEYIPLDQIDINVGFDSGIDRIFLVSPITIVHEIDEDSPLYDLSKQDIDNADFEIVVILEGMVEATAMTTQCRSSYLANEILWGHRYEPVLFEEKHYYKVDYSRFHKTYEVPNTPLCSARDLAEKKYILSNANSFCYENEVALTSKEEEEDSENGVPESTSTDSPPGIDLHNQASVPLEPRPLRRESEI
KCNK3 inh: human KCNK3 channel inhibition, primary screen | 340,000 tested, 0.84% active | O14649 | B-score at 10 µM | AID 602410 | CHO-KCNK3 thallium flux, FluxOR fluorescence; hits give low values;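 active means B-score under library mean minus 4 SD, starting fluorescence ratio at most library mean plus 5 SD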;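 further: more negative B-score means stronger inhibition of thallium flux through KCNK3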
KCNK3 inh conf: confirmation of human KCNK3 two-pore domain potassium channel inhibitors. shares compounds with KCNK3 inh. CHO-KCNK3 thallium flux, FluxOR fluorescence; 0% buffer, 100% carvedilol maximal block. ratio percent of control, % at 10 µM. 2,400 tested, 99% active;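 active means ratio percent of control, averaged over triplicates, above buffer control mean plus 5 SD, cut at about 64% in these data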;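 further: ratio is the fluorescence rise from min to max over baseline after thallium stimulus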
KCNK3 uninduced: KCNK3 inhibitor counter-screen hit in non-induced cells. AID 651747. 2,400 tested, 40% active. thallium flux ratio (lower = more inhibition) at 10 µM. shares compounds with KCNK3 inh. non-induced KCNK3 parental cells, FluxOR thallium flux; hits give low values;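 active means thallium flux ratio, averaged over three wells, more than 5 SD below the buffer control mean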;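 further: host cells are CHO cells without KCNK3 induction; ratio is peak minus trough fluorescence over baseline then normalized to buffer controls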
Active calls of the source: *; i = inactive; . = not tested or not shown.

SMILES	KCNQ1 block	KCNQ1 pot	KCNK9 block	hERG protect	Kir21 block	KCNK3 inh	KCNK3 inh conf	KCNK3 uninduced
CN(CCOc1ccc(Cl)cc1)CC(=O)Nc1ccc(OC(F)(F)F)cc1	i	i	i	-4	-1	-9.1*	108*	0.15*
COc1ccc(S(=O)(=O)N2CCCCC2)cc1NC(=O)c1ccco1	i	i	i	-7	-0.91	i	.	.
Cc1ccc(N(C)S(=O)(=O)c2cc(-c3cnc(C4CC4)o3)ccc2C)cc1	i	i	i	-12	-0.16	-11*	145*	i
O=C(COc1ccccc1)Nc1ccc2oc(=O)ccc2c1	i	i	i	-4	-0.45	i	.	.
O=C(c1cc2nc(-c3ccc(F)cc3)cc(C(F)(F)F)n2n1)N1CCCCC1c1cccnc1 (stereo not drawn)	i	i	i	-23	0.44	-11*	121*	0.14*
Cc1cc2oc(C(=O)N(Cc3ccccc3)C3CCS(=O)(=O)C3)c(C)c2cc1C (stereo not drawn)	i	i	i	-14	-1.6	-11*	92*	i
CN1CCN(C2Cc3cc(Cl)ccc3Sc3cc(F)ccc32)CC1 (stereo not drawn)	i	i	i	-13	-3.2	-10*	144*	i
CCOC(=O)CNC(=O)C1c2ccccc2Oc2ccccc21	i	i	i	-8	-0.01	-12*	50*	i
O=C(c1cc2c(ccc3ccccc32)o1)N1CCCCC1	i	i	i	-1	0.92	-9.1*	84*	i
O=C(CC(c1ccccc1)c1ccccc1O)NCc1ccccc1 (stereo not drawn)	i	i	i	-7	-1.8	-8.8*	95*	i
Cc1ccc(CNC(=O)CCC2CCCN(Cc3cc4ccccc4o3)C2)o1 (stereo not drawn)	i	i	i	-10	0.68	i	.	.
CC(C)N(C(=S)NC1CC2CCC1C2)c1ccccc1 (stereo not drawn)	i	i	i	-17	0.28	-9.8*	118*	0.16*
O=C(N/N=C/c1ccncc1)c1ccccc1[N+](=O)[O-]	i	i	i	-3	2.9	i	.	.
Cc1cc(Cl)c(OCCCCNC(C)(C)C)c(Br)c1	i	i	i	-4	-3.7	.	.	.
Cc1occc1C(=O)N(C)Cc1nc(-c2ccc(Cl)cc2)no1	i	i	i	-7	-0.92	i	.	.
COc1cc(/C=C2\SC(c3ccc(C)cc3)=NC2=O)ccc1O	i	i	i	-4	-0.1	-9.4*	142*	0.099*
COc1ccc(NC(=O)c2ccc3ccccc3n2)cc1S(=O)(=O)Nc1ccccc1Cl	i	i	i	-11	0.45	i	.	.
CCN1C(=O)C(CC(=O)Nc2ccc(OC)cc2)N(CCc2ccccc2)C1=S (stereo not drawn)	i	i	i	-22	0.11	-8.8*	113*	i
CCn1nc(C)cc1-c1nnc(SCC(=O)Nc2ccccc2)n1CCCOC	i	i	i	-9	0.2	i	.	.
Cc1ccsc1CN(C)C(=O)c1ccc(Oc2ccccc2)cc1	i	i	-7.5*	-16	-0.79	-9.9*	113*	i
CCc1ccccc1N(C)S(=O)(=O)c1ccc(-c2cc(C)no2)s1	i	i	i	-6	0.97	-9.9*	113*	i
CC(C)c1ccc(S(=O)(=O)Nc2ccc3c(c2)OCO3)cc1	.	.	.	.	.	-11*	122*	i
O=C(O)C1C2C=CC(C2)C1C(=O)NCc1ccc2c(c1)OCO2 (stereo not drawn)	i	i	i	-1	-0.58	-8.9*	90*	i
COCCN(CCOC)c1nc(-c2ccc(Cl)cc2)nc2ccccc12	i	i	-7.6*	-6	-1.1	-9.2*	128*	i
CCCCCCCCC(=O)Nc1cc(C)ccc1OC	i	i	i	-13	0.07	-11*	103*	i
SMILES	KCNQ1 block	KCNQ1 pot	KCNK9 block	hERG protect	Kir21 block	KCNK3 inh	KCNK3 inh conf	KCNK3 uninduced
COc1cc(OC)c(OC)cc1CN1CCCC(C(=O)c2ccc3c(c2)OCO3)C1 (stereo not drawn)	i	i	i	-8	0.36	i	.	.
O=c1c2ccccc2[nH]c(=S)n1Cc1ccccc1	i	i	i	-5	-0.44	i	.	.
COc1cc(OC)cc(C(=O)NC(C(=O)NCCc2ccccn2)C(C)C)c1 (stereo not drawn)	.	.	.	.	.	i	.	.
CCOC(=O)c1nc(Nc2ccccc2)c2ccccc2n1	i	i	i	-9	2.1	i	.	.
Cc1nn(-c2ccccc2)c(C)c1/C=N/NC(=O)c1cc(-c2ccc(Cl)s2)[nH]n1	i	i	i	-27	-0.08	-12*	131*	i
CSc1nc(N2CCOCC2)c2c3c(sc2n1)CCCC3	i	i	i	-4	0.01	i	.	.
CC(Cc1ccco1)NC(=O)c1ccc(C(F)(F)F)cc1 (stereo not drawn)	i	i	i	-8	0.07	i	.	.
CC(C)NCC(O)COc1cccc2ccccc12 (stereo not drawn)	i	i	i	-6	-0.47	i	.	.
CCN(c1ccc(OC)cc1)S(=O)(=O)c1ccc(-c2cc(C)no2)s1	i	i	i	0	-0.86	-12*	119*	i
CC1(C)NC(=S)NC1=S	.	.	.	.	.	i	.	.
COc1ccccc1NC(=O)CN1CCC(C(=O)c2ccc(F)cc2)CC1	i	i	i	-16	-0.43	i	.	.
CCOC(=O)c1sc2nc(C)nc(NCc3ccc(Cl)cc3)c2c1C	i	i	i	-16	1.8	-11*	121*	0.13*
CCC1CCCCN1S(=O)(=O)c1ccc(NC(=O)c2ccncc2)cc1 (stereo not drawn)	i	i	i	-6	0.18	-10*	121*	i
CCc1ncc(CN2CCCC(C(=O)Nc3cccc(-c4cccc(C)c4)c3)C2)cn1 (stereo not drawn)	i	i	i	-13	0.04	-11*	115*	0.15*
